From ChEMBL document CHEMBL1151723, “Antiplasmodial alkaloids from Desmos rostrata” (J Nat Prod, 2008) come the findings set out here.

SMILES strings stand for the structures.

One assay relates to Plasmodium falciparum. In words: Antiplasmodial activity against Plasmodium falciparum FcB1 as [3H]hypoxanthine uptake after 24 hrs. It is filed as functional, organism-based. Put shortly: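 Chloroquine-resistant FcB1/Colombia P. falciparum, asynchronous cultures at 1% parasitemia, 1.5% final hematocrit. Compounds taken from 10 µg/mL DMSO solution, diluted in culture medium; 24 h at 37 °C in candle jar, then 0.5 µCi [3H]hypoxanthine per well, further 24 h. Freeze-thaw, harvest onto glass fibre filters, scintillation count; inhibition vs same-plate untreated control; IC50 by Desjardins method.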

The test system of the next assay is KB. In words: Cytotoxicity against human KB cells after 72 hrs by neutral red staining. Type of assay: functional, cell-based. Put shortly:
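Human nasopharynx carcinoma KB cells (3 × 10^3 cells/mL) in D-MEM with 10% FCS, 2 mM L-glutamine, penicillin G, streptomycin, gentamicin. Compound stocks in DMSO/H2O (1:9). Exposure 72 h at 37 °C, air/CO2 95:5; growth read colorimetrically by neutral red uptake of living cells, relative to untreated cells.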

On to `COc1c(O)cc2c3c(cc4ccccc4c13)NC2=O` [ARISTOLACTAM AII], for which the IC50 in the assay with Plasmodium falciparum and in the assay on KB was more than 37 µM in each case. For the compound `COc1cc2c(cc1OC)-c1c(OC)c(O)cc3c1[C@H](C2)N(C)CC3` [PREDICENTRINE], the IC50 (as a rule, the concentration at which inhibition is half-maximal) in the assay on Plasmodium falciparum is 27.8 µM; in the assay with KB, more than 29 µM. The matching figures for `COc1cc2c(cc1O)CCN1Cc3cc(OC)c(OC)cc3C[C@@H]21` [DISCRETINE]: 1.6 µM and more than 29 µM. With `COc1cc2c(cc1O)CC[N+]1([O-])Cc3cc(OC)c(OC)cc3C[C@@H]21` (stereo partly drawn), the IC50 in the assay with Plasmodium falciparum was 4.2 µM; with KB, more than 28 µM. As to `COc1ccc2c(c1OC)C[C@H]1NCCc3c(OC)c4c(c-2c31)OCO4` [DESMOROSTRATINE], the IC50 with Plasmodium falciparum was determined as 3.6 µM; in the assay on KB it was 2.4 µM. In the assay with KB, `CC(=O)O[C@@]12CO[C@@H]1C[C@H](O)[C@@]1(C)C(=O)[C@H](O)C3=C(C)[C@@H](OC(=O)[C@H](O)[C@@H](NC(=O)OC(C)(C)C)c4ccccc4)C[C@@](O)([C@@H](OC(=O)c4ccccc4)[C@H]21)C3(C)C` [DOCETAXEL] showed an IC50 of 0.0002 µM. On to `COc1cc2c(cc1O)CC[n+]1cc3cc(OC)c(OC)cc3cc1-2` [DEHYDRODISCRETINE], for which the IC50 with Plasmodium falciparum was 0.9 µM; in the assay with KB, more than 29 µM.
